A selection: hits, their analogues and other compounds. The true share with any hit is near 1.9%.
MBD2 inh – blocks human MBD2 binding to methylated DNA. Q9UBB5. TR-FRET, MBD2 binding to methylated oligonucleotide. inhibition, % at 4.4 µM. hit rate 0.31% among 370,000. AID 686964; in the data active means inhibition above about 13%
UHRF1 binding – human UHRF1 methylated DNA binding inhibitors | UHRF1 binding to methylated oligo, TR-FRET | inhibition, % at 4.4 µM | hit rate 0.75% among 370,000 | AID 687016; in the data active means inhibition above about 21%;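 further: UHRF1 SRA domain binding a hemimethylated CpG hairpin DNA probe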
Target sequence (Q96T88 whole entry, looked up, the tested form may be a part): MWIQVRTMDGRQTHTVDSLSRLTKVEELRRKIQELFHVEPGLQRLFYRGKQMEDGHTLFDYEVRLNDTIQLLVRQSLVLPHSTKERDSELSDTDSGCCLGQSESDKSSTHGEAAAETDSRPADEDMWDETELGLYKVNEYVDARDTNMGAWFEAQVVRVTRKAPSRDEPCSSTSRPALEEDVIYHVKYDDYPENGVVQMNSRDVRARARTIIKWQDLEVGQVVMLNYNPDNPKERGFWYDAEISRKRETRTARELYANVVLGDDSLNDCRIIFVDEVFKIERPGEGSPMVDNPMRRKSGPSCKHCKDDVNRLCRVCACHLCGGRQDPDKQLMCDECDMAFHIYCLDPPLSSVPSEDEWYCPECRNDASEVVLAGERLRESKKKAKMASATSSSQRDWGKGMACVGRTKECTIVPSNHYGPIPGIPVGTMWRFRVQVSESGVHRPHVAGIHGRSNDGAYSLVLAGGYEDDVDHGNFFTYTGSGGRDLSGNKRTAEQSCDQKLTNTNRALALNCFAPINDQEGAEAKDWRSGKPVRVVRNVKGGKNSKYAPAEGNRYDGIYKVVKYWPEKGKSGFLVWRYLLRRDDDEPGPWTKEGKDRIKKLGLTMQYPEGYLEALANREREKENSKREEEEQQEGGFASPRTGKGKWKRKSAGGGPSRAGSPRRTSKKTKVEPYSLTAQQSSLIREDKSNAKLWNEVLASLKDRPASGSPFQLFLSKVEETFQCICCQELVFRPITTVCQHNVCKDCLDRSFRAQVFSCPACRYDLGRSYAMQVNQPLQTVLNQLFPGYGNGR
LEDGF integ inh – blocks HIV-1 LEDGF/p75-dependent DNA integration | TR-FRET IN-LEDGF/p75 DNA integration, Eu/Cy5 | hit rate 0.64% among 370,000 | inhibition, % at 3.7 µM;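 active means inhibition above the screen-wide mean plus 3 SD, cut at about 13% in these data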;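 further: signal is the Cy5 over europium emission ratio at 671 and 618 nm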
TDP2 absorb – blocks human TDP2 phosphodiesterase activity | inhibition, % at 12.8 µM | recombinant TDP2, T5PNP hydrolysis, p-nitrophenol absorbance 415 nm | O95551 | hit rate 0.34% among 370,000 | AID 720702;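 active means inhibition above the mean of all tested compounds plus 3 SD, set per campaign, cut at about 25% in these data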
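Test system: Human TDP2 enzyme | Reagent: 5 mM T5PNP | Compound dosing: 12.8 µM single point, 1% DMSO | Incubation: Enzyme reaction with compound for 2 h at 37 °C | Technique: p-Nitrophenol epi absorbance | Read-out: % inhibition relative to enzyme-containing and enzyme-free wells | Benchmarks: High control without enzyme, low control DMSO plus TDP2 | Replicates: Singlicate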
Rin1 Abl inh – blocks binding of human Rin1 to Abl; inhibition, % at 7.35 µM; hit rate 0.4% among 360,000; TR-FRET Rin1/Abl binding, biochemical; P00519+Q13671; AID 588664; in the data active means inhibition above about 5%, passing the limit was not always enough
TDP2 confirm – confirmation of human TDP2 inhibitors; hit rate 22% among 1,100; inhibition, % at 12.8 µM; AID 743263; shares compounds with TDP2 absorb; recombinant human TDP2, absorbance read-out; in the data active means inhibition above about 25%
Large screens that a line does not name were inactive (follow-up assays come after a bar, where shown).

COc1ccc(-c2nn(-c3ccccc3)cc2C=O)cc1[N+](=O)[O-]	none
CC1=NN(c2cccc(Cl)c2)C(=O)C1	TDP2 absorb 51, Rin1 Abl inh 32 | TDP2 confirm inactive
CCOC(=O)C(C)Sc1nnc2c3ccccc3n(C)c2n1 (configuration not stated)	none
CC1=NN(CCC#N)C(=O)/C1=C/c1ccc(N(C)C)cc1	TDP2 absorb 42 | TDP2 confirm inactive
CCN1CCN(C2=C(NS(=O)(=O)c3ccccc3)C(=O)c3ccccc3C2=O)CC1	TDP2 absorb 28 | TDP2 confirm inactive
CCN(CC)S(=O)(=O)c1cccc(C(=O)OCC(=O)Nc2ccccc2OC(F)F)c1	TDP2 absorb 64.1 | TDP2 confirm inactive
Nc1cccc2nsnc12	TDP2 absorb 59.9 | TDP2 confirm inactive
COc1cc2c(c(OC)c1O)C(=O)CO2	TDP2 absorb 25 | TDP2 confirm inactive
Cn1c(=O)[nH]c2c(Br)nccc21	none (no result: Rin1 Abl inh)
CCOC(=O)[C@@]12CCC3=C1N(CCC3)C(=O)[C@H](CC(=O)NCC13CC4CC(CC(C4)C1)C3)C2	none (no result: Rin1 Abl inh)
COc1cc(CN2CCC(C(=O)N3CCN(c4ccccc4F)CC3)CC2)cc(OC)c1O	none
CCOc1ccc2nc(/N=C/c3c(C)[nH]n(-c4ccccc4)c3=O)sc2c1	TDP2 absorb 35 | TDP2 confirm inactive
Cc1cc2nn(-c3ccc(Cl)cc3)nc2cc1N	none
C/C=C\C=C/C(=O)Nc1cccc(C2=NOC3(C2)C[C@H](C(N)=O)N(C(=O)CC)C3)c1 (some centres not stated)	none
CC(C)CN1C(=O)N2Cc3ccccc3C2CS1(=O)=O (configuration not stated)	none (no result: Rin1 Abl inh)
O=C(NCCc1cccc(F)c1)C1CCN(S(=O)(=O)c2ccc(F)cc2)CC1	none
CCCCOC(=O)/C=C\C(=O)NC(N)=O	TDP2 absorb 26 | TDP2 confirm inactive
COc1ccc(NC(=O)c2ccc(-n3c(C)ccc3C)cc2)c(OC)c1	TDP2 absorb 30 | TDP2 confirm inactive
CCOc1ccc(CN2CCC(C(=O)N3CCN(c4ccccc4F)CC3)CC2)cc1OC	TDP2 absorb 34 | TDP2 confirm inactive
Cc1ccc(/C=C2\CCOC2=O)cc1	none
Oc1cncc(Cc2ccccc2)c1	TDP2 absorb 24.9 | TDP2 confirm inactive
CCOC(=O)C1CCN(C2=C(NS(=O)(=O)c3ccc(Br)cc3)C(=O)c3ccccc3C2=O)CC1	TDP2 absorb 30 | TDP2 confirm inactive
O=S1(=O)c2ccccc2-c2c(nnn2Cc2ccccc2)CN1C1CC1	none (no result: Rin1 Abl inh)
Cc1c(Cc2ccccc2)c(=O)oc2cc(OCC(=O)NCC(O)c3ccccc3)ccc12 (configuration not stated)	TDP2 absorb 30 | TDP2 confirm inactive
COc1cc(Br)c(C2C(C#N)=C(N)Oc3n[nH]c(-c4cccnc4)c32)cc1OC (configuration not stated)	TDP2 absorb 43 | TDP2 confirm inactive
CCN1CCN(C2=C(NS(=O)(=O)c3ccc(Br)cc3)C(=O)c3ccccc3C2=O)CC1	TDP2 absorb 28 | TDP2 confirm inactive
CC(=O)Nc1nc2cc([N+](=O)[O-])ccc2s1	TDP2 absorb 35 | TDP2 confirm inactive
O=C(O)c1cccc(NS(=O)(=O)c2ccc3c(c2)C(=O)c2ccccc2C3=O)c1	none
CCCCN(C)C(=O)C1CCN(S(=O)(=O)c2ccc3[nH]c(=O)oc3c2)CC1	none (no result: Rin1 Abl inh)
NC(=O)C1CCN(C2=C(Cl)C(=O)c3ccccc3C2=O)CC1	TDP2 absorb 50 | TDP2 confirm 76
Nc1[nH]c2cc(C(F)(F)F)ccc2c1C(=O)NC1CCCCC1	none (no result: Rin1 Abl inh)
O=C(Cn1ncc2c1-c1ccccc1OC2)N1CCN(Cc2ccccc2)CC1	UHRF1 binding 27, TDP2 absorb 29 | TDP2 confirm inactive
NNC(=S)NCc1ccccc1	none
Cn1c(=O)[nH]c(=O)c2c1nc(N1CCNCC1)n2Cc1ccccc1	TDP2 absorb 26 | TDP2 confirm inactive
CC(=O)NC(Cc1ccc(F)cc1)C(=O)NC1CCN(C(=O)Nc2ccc(F)cc2)CC1 (configuration not stated)	TDP2 absorb 25 | TDP2 confirm inactive
NC(=O)C1CCN(C2=C(NS(=O)(=O)c3ccc(Br)cc3)C(=O)c3ccccc3C2=O)CC1	TDP2 absorb 38 | TDP2 confirm inactive
COC(=O)[C@]12C[C@H](CC(=O)NCCCCc3ccccc3)C(=O)N(Cc3ccc(Cl)cc3Cl)C1=C[C@H](C(C)C)O[C@@H]2C1CC1	none (no result: Rin1 Abl inh)
O=C(NCC1CCCO1)c1cccnc1Nc1ccccc1F (configuration not stated)	TDP2 absorb 40 | TDP2 confirm inactive
COc1cc2cncc(Cc3ccccc3)c2cc1O	none
Cc1ccccc1C(=O)N1CCN(c2ccc(NC(=O)c3cccc(OC(C)C)c3)cc2)CC1	none
O=C1C(NS(=O)(=O)c2cccs2)=C(N2CCN(Cc3ccccc3)CC2)C(=O)c2ccccc21	TDP2 absorb 40 | TDP2 confirm inactive
C/C=C(\C)C(=O)Nc1cccc(C2=NOC3(C2)C[C@@H](C(N)=O)N(C(=O)/C(C)=C/C)C3)c1 (some centres not stated)	none
CC(=O)Nc1ccc(S(=O)(=O)/N=C2\C(=O)c3ccccc3C([O-])=C2n2cc[n+](-c3ccccn3)c2)cc1	UHRF1 binding 44, TDP2 absorb 37 | TDP2 confirm inactive
COc1cc(/C=C2\C(=O)N(CCC#N)N=C2C)ccc1OCC(=O)Nc1ccccc1	TDP2 absorb 84 | TDP2 confirm inactive
CCCCn1c(NC(=O)c2ccccc2Cl)c(C#N)c2nc3ccccc3nc21	TDP2 absorb 38 | TDP2 confirm 72
Cc1ccc(C)c(CN2CCSCC2)c1	TDP2 absorb 26 | TDP2 confirm inactive
C[C@@H]1C[C@H]2[C@@H](C)C(=O)N3[C@H](c4ccccc4)[C@H](C)C[C@H]3[C@@H](C)C(=O)N2[C@@H]1c1ccccc1	none (no result: Rin1 Abl inh)
Cc1ccc(-n2c(SCC(=O)c3ccc4c(c3)OCO4)nc3ccccc3c2=O)cc1	none (no result: Rin1 Abl inh)
CCOC(=O)N1CCN(C2=C(NS(=O)(=O)c3ccccc3)C(=O)c3ccccc3C2=O)CC1	LEDGF integ inh 22, TDP2 absorb 64 | TDP2 confirm inactive
COC(=O)C1=C(C(C)=O)C(c2ccc(C(=O)OC)cc2)n2nnnc2N1 (configuration not stated)	TDP2 absorb 34 | TDP2 confirm inactive
COc1ccc(-n2c(SCC(=O)Nc3ccccc3-c3ccccc3)nnc2-c2ccco2)cc1	none (no result: Rin1 Abl inh)
